The target of data set [1] is T1, Sodium- and chloride-dependent glycine transporter 2 (Homo sapiens, UniProt Q9Y345).
T1 sequence (Q9Y345 whole entry): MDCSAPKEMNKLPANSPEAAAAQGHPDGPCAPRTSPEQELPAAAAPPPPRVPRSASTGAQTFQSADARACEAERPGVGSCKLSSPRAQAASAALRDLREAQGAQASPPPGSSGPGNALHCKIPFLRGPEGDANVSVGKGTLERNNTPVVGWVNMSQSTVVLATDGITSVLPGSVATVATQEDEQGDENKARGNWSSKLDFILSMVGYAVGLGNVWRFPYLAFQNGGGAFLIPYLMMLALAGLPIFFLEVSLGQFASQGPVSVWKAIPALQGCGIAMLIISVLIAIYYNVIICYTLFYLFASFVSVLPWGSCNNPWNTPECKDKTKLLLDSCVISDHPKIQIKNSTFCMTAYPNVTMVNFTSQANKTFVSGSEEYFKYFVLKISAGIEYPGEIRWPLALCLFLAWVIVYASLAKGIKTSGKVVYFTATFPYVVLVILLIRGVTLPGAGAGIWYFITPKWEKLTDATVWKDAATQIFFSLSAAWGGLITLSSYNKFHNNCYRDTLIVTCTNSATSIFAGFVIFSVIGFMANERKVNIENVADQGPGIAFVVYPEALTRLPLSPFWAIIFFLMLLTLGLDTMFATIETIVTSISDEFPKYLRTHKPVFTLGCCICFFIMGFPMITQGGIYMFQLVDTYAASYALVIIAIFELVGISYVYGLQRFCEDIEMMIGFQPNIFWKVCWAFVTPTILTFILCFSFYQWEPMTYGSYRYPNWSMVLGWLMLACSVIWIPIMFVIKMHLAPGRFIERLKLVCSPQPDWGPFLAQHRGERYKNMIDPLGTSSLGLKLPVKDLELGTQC
Description: Inhibition of [3H]glycine uptake at human glycine transporter 2 expressed in CHO cells by scintillation counter. It counts as cell-based. The method, boiled down: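 [³H]-glycine uptake inhibition in cells transfected with human GlyT2 cDNA. EC50 is the average of at least two independent experiments.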

Data set [2] deals with T2, Sodium- and chloride-dependent glycine transporter 1 (Homo sapiens, UniProt P48067).
T2 sequence (P48067 whole entry): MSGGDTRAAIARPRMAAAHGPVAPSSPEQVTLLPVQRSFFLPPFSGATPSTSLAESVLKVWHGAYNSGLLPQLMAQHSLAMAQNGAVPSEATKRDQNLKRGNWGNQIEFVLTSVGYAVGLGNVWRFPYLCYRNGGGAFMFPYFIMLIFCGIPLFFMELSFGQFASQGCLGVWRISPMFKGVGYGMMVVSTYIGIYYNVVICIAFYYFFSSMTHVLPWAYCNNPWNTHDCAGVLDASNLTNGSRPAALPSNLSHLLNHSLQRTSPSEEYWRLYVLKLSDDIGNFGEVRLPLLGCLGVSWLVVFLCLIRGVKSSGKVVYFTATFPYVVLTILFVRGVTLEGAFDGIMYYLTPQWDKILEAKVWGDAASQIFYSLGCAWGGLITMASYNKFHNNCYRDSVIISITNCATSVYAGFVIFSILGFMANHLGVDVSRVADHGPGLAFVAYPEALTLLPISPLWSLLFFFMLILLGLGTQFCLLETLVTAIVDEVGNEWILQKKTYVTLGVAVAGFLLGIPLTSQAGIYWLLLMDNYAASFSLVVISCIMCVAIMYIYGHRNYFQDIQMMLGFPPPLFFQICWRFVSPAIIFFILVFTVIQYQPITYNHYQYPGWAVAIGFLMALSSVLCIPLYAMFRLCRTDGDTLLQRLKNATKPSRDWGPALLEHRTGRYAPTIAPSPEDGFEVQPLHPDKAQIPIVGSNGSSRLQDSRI
Kind of data set: Inhibition of [3H]glycine uptake at human glycine transporter 1 expressed in CHO cells by scintillation counter. Format: cell-based.

The species entered for data set [3] is Homo sapiens. Kind of data set: Selectivity ratio of IC50 for human glycine transporter 2 to IC50 for human glycine transporter 1. The method in brief: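 [³H]-glycine uptake inhibition in cells transfected with human GlyT1 or human GlyT2 cDNA. Each EC50 is the average of at least two independent experiments. Selectivity is the ratio of GlyT2 EC50 to GlyT1 EC50.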

The nature of data set [4]: Membrane permeability by PAMPA. It counts as ADME. As to conditions: read-out: permeability. The method in brief: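 PAMPA artificial-membrane permeation, reported as the permeation constant Pe in 10^-6 cm/s.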
For orientation: The PAMPA barrier holds no transporters, so it reflects passive diffusion.

The test system of data set [5] is Liver microsomes. Kind of data set: Metabolic stability in human liver microsomes assessed as intrinsic clearance per […] of protein. Format: ADME, Microsome. The method in brief:
(§1)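 Intrinsic clearance measured in liver microsomes from rat, mouse or human, expressed per mg microsomal protein.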
On the technique in general: Liver microsomes are vesicles of endoplasmic reticulum, rich in cytochrome P450 enzymes.

Data set [6] in a line: Aqueous solubility in phosphate buffer at pH 6.5 by lyophilization solubility assay. It counts as physicochemical. The method in brief:
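Aqueous solubility was measured at pH 6.5 in a lyophilization solubility assay.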

For data set [7], the system named is Liver microsomes. Kind of data set: Metabolic stability in rat liver microsomes assessed as intrinsic clearance per […] of protein. It counts as ADME, Microsome. The method, boiled down:
as §1

The source of these data is ChEMBL document CHEMBL1141693, “Discovery of benzoylpiperazines as a novel class of potent and selective GlyT1 inhibitors” (Bioorg Med Chem Lett, 2008).

Values after ≈ are worked out from the molar mass of the structure shown. Some results are limits rather than exact numbers.

A word on the EC50: it is the concentration giving half of the maximal effect. A word on the solubility: it is how much of the substance goes into solution per volume. High values mean a readily soluble substance, low ones a poorly soluble substance.

For `O=C(c1cc([N+](=O)[O-])ccc1N1CCOCC1)N1CCN(c2cccc(Cl)c2)CC1`, the EC50 amounted to 3100 nM in data set [1] and 700 nM in data set [2].
The matching figures for `CS(=O)(=O)c1ccc(N2CCN(C(=O)c3cc([N+](=O)[O-])ccc3N3CCOCC3)CC2)cc1`: 2100 nM and 110 nM.
The matching figures for `O=C(c1cc([N+](=O)[O-])ccc1N1CCOCC1)N1CCN(c2ccc(C(F)(F)F)cc2)CC1`: 3300 nM and 100 nM.
For the compound `O=C(c1cc([N+](=O)[O-])ccc1N1CCOCC1)N1CCN(c2ccccc2Cl)CC1`, the values for the EC50 in data set [1] and in data set [2] were 11200 nM and 1400 nM, respectively.
The matching figures for `CNc1ccc([N+](=O)[O-])cc1C(=O)N1CCN(c2ccc(C(C)=O)cc2F)CC1`: 1400 nM and 1900 nM.
On to `Cc1ccccc1N1CCN(C(=O)c2cc([N+](=O)[O-])ccc2N2CCOCC2)CC1`, for which the values for the EC50 in data set [1] and in data set [2] were 14200 nM and greater than 10000 nM, respectively.
Turning to `O=C(c1cc([N+](=O)[O-])ccc1N1CCOCC1)N1CCN(c2ccccc2C(F)(F)F)CC1`, the EC50 was greater than 30000 nM in data set [1] and 7100 nM in data set [2].
The matching figures for `O=C(c1cc([N+](=O)[O-])ccc1N1CCOCC1)N1CCN(c2ccc(Cl)cc2)CC1`: 1170 nM and 310 nM.
As to `CC(=O)c1ccc(N2CCN(C(=O)c3cc(Br)ccc3N3CCOCC3)CC2)c(F)c1`, the Ratio EC50 in data set [3] is less than 0.2. Also, the results for the EC50 in data set [1] and in data set [2] were 5100 nM and greater than 30000 nM, respectively.
For the compound `CC(=O)c1ccc(N2CCN(C(=O)c3cc(S(=O)(=O)Cc4ccccc4)ccc3N3CCOCC3)CC2)c(F)c1`, the EC50 in data set [1] and in data set [2] was greater than 30000 nM throughout.
Consider `O=C(c1cc([N+](=O)[O-])ccc1N1CCOCC1)N1CCN(c2ccc(C(F)(F)F)cc2F)CC1`, for which the concentration for a half-maximal effect (EC50) was determined as 29000 nM in data set [1] and 41 nM in data set [2].
On to `CC(=O)c1ccc(N2CCN(C(=O)c3cc(C(F)(F)F)ccc3N3CCOCC3)CC2)c(F)c1`, for which the Ratio EC50 in data set [3] stood at 0.4. The EC50 is 11000 nM in data set [1] and 26000 nM in data set [2].
For `COc1ccc(N2CCN(C(=O)c3cc([N+](=O)[O-])ccc3N3CCOCC3)CC2)cc1`, the figures for the concentration giving a half-maximal response (EC50) in data set [1] and in data set [2] were 11400 nM and 1300 nM, respectively.
On to `CC(=O)c1ccc(N2CCN(C(=O)c3cc([N+](=O)[O-])ccc3N)CC2)c(F)c1`, for which the EC50 was 3300 nM in data set [1] and greater than 10000 nM in data set [2].
The matching figures for `Cc1ccc(N2CCN(C(=O)c3cc([N+](=O)[O-])ccc3N3CCOCC3)CC2)cc1`: 7700 nM and 2900 nM.
Turning to `CC(=O)c1ccc(N2CCN(C(=O)c3cc(S(N)(=O)=O)ccc3N3CCOCC3)CC2)c(F)c1`, the Ratio EC50 in data set [3] is greater than 250. Also, the Papp in data set [4] worked out at 3.3 ×10⁻⁶ cm/s. In addition, the clearance in data set [5] was 31 µL/min/mg. Also, the solubility in data set [6] was found to be 308 µg/mL (≈ 628 µM). Also, the EC50 in data set [1] is greater than 30000 nM; in data set [2], 120 nM.
Regarding `CC(=O)c1ccc(N2CCN(C(=O)c3cc([N+](=O)[O-])ccc3N3CCOCC3)CC2)c(F)c1`, in data set [3], the Ratio EC50 came to 320. Moreover, in data set [4], the Papp was found to be 4.7 ×10⁻⁶ cm/s. Besides, the clearance in data set [5] worked out at 35 µL/min/mg; in data set [7], 106 µL/min/mg. This compound returned a solubility in data set [6] of 9 µg/mL (≈ 19.7 µM). The EC50 in data set [1] stood at 4800 nM; in data set [2], 15 nM.
In data set [2], `CC(=O)c1ccc(N2CCN(C(=O)c3cc([N+](=O)[O-])ccc3NCC3CCCCC3)CC2)c(F)c1` showed an EC50 greater than 10000 nM.
In the case of `N#Cc1cc(C(F)(F)F)ccc1N1CCN(C(=O)c2cc([N+](=O)[O-])ccc2N2CCOCC2)CC1`, the EC50 in data set [1] is greater than 30000 nM; in data set [2], 15 nM.
Turning to `CC(=O)c1ccc(N2CCN(C(=O)c3cc([N+](=O)[O-])ccc3NC(C)C)CC2)c(F)c1`, the EC50 turned out to be 10000 nM in data set [1] and 2 nM in data set [2].
As to `CS(=O)(=O)c1ccc(N2CCN(C(=O)c3cc([N+](=O)[O-])ccc3N3CCOCC3)CC2)c(F)c1`, the EC50 in data set [1] was greater than 30000 nM; in data set [2] it was 40 nM.
The matching figures for `CC(=O)c1ccc(N2CCN(C(=O)c3cc(S(C)(=O)=O)ccc3OC(C)C)CC2)c(F)c1`: greater than 30000 nM and 39 nM.
The matching figures for `O=C(c1cc([N+](=O)[O-])ccc1N1CCOCC1)N1CCN(c2ncc(C(F)(F)F)cc2Cl)CC1`: greater than 30000 nM and 47 nM.
On to `CC(=O)c1ccc(N2CCN(C(=O)c3cccc([N+](=O)[O-])c3)CC2)c(F)c1`, for which the half-maximal effective concentration (EC50) is 24500 nM in data set [1] and 32000 nM in data set [2].
The matching figures for `CC(=O)c1ccc(N2CCN(C(=O)c3cc([N+](=O)[O-])ccc3N3CCCCC3)CC2)c(F)c1`: 4000 nM and 1 nM.
Consider `COc1ccccc1N1CCN(C(=O)c2cc([N+](=O)[O-])ccc2N2CCOCC2)CC1`, for which the EC50 in data set [1] is 13400 nM; in data set [2] it was greater than 10000 nM.
On to `COc1cccc(N2CCN(C(=O)c3cc([N+](=O)[O-])ccc3N3CCOCC3)CC2)c1`, for which the EC50 in data set [1] amounted to 8300 nM; in data set [2] it was 530 nM.
The matching figures for `CC(=O)c1ccc(N2CCN(C(=O)c3cc([N+](=O)[O-])ccc3NC3CCCCC3)CC2)c(F)c1`: 8500 nM and 2 nM.
On to `CC(=O)c1ccc(N2CCN(C(=O)c3cc([N+](=O)[O-])ccc3N(C)C)CC2)c(F)c1`, for which the figures for the EC50 in data set [1] and in data set [2] were 2000 nM and 500 nM, respectively.
The matching figures for `O=C(c1cc([N+](=O)[O-])ccc1N1CCOCC1)N1CCN(c2ccc(C(F)(F)F)c(Cl)n2)CC1`: 24000 nM and 33 nM.
Turning to `O=C(c1cc([N+](=O)[O-])ccc1N1CCOCC1)N1CCN(c2ccc(C(F)(F)F)c(F)c2)CC1`, the EC50 in data set [1] amounted to 15000 nM; in data set [2], 37 nM.
Take `O=C(c1cc([N+](=O)[O-])ccc1N1CCOCC1)N1CCN(c2cccc(C(F)(F)F)c2)CC1`: the EC50 in data set [1] was found to be 300 nM; in data set [2] it was 400 nM.
In data set [2], `CC(=O)c1ccc(N2CCN(C(=O)c3ccccc3N3CCOCC3)CC2)c(F)c1` came in with an EC50 greater than 30000 nM.
Regarding `CCCS(=O)(=O)c1ccc(N2CCOCC2)c(C(=O)N2CCN(c3ccc(C(C)=O)cc3F)CC2)c1`, the EC50 is greater than 30000 nM in data set [1] and 1600 nM in data set [2].
The matching figures for `Cc1cccc(N2CCN(C(=O)c3cc([N+](=O)[O-])ccc3N3CCOCC3)CC2)c1`: 4000 nM and 1100 nM.
`N#Cc1ccc(N2CCN(C(=O)c3cc([N+](=O)[O-])ccc3N3CCOCC3)CC2)cc1`: the results for the EC50 in data set [1] and in data set [2] were 1100 nM and 78 nM, respectively.
The matching figures for `CC(=O)c1ccc(N2CCN(C(=O)c3cc(C)ccc3N3CCOCC3)CC2)c(F)c1`: greater than 30000 nM and greater than 30000 nM.
The matching figures for `CC(=O)c1ccc(N2CCN(C(=O)c3cc(S(C)(=O)=O)ccc3SC(C)C)CC2)c(F)c1`: greater than 30000 nM and 15 nM.
The matching figures for `N#Cc1ccc(N2CCN(C(=O)c3cc([N+](=O)[O-])ccc3N3CCOCC3)CC2)c(F)c1`: 4300 nM and 30 nM.
With `CC(=O)c1ccc(N2CCN(C(=O)c3cc(N)ccc3N3CCOCC3)CC2)c(F)c1`, the EC50 in data set [1] and in data set [2] was greater than 30000 nM throughout.
